Legend:
Assay type in all cases: functional
[1] = test system: Plasmodium berghei; test: Antimalarial survival activity in Plasmodium berghei infected NMRI mice (Mus musculus) at 30 mg/kg peroral dose (3x daily); details: route oral
In short: (§1)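 P. berghei GFP ANKA, 2 × 10⁷ parasitized erythrocytes given intravenously to NMRI mice on day 0. Compound in 70/30 Tween 80/ethanol, diluted 10× with water, given orally at 10 mL/kg at 24, 48 and 72 h postinfection; n = 3 per group. Read-out is average survival in days after infection, with individual survival also given. Cure means no blood parasites by flow cytometry on day 30.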

[2] = test system: Plasmodium berghei; test: Antimalarial activity as survival time in Plasmodium berghei-infected NMRI mice (Mus musculus) at 10 mg/kg peroral dose three times daily; details: route oral; in short: as §1
[3] = test system: Plasmodium berghei; test: Antimalarial survival activity in Plasmodium berghei infected NMRI mice (Mus musculus) at 30 mg/kg peroral dose; details: route oral
In short: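 NMRI mice were infected intravenously on day 0 with 2 × 10⁷ P. berghei GFP ANKA parasitized erythrocytes. One oral dose of 30 mg/kg was given 24 h postinfection in 70/30 Tween 80/ethanol diluted 10× with water, at 10 mL/kg; n = 3 per group. Read-out is average survival in days after infection.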

[4] = test system: Plasmodium berghei; test: Reduced parasitemia in Plasmodium berghei infected NMRI mice (Mus musculus); set-up: concentration or dose not given beside the values
In short: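 P. berghei GFP ANKA infection (2 × 10⁷ parasitized erythrocytes i.v., day 0) in NMRI mice, n = 3 per group. One oral dose of 1 × 30 mg/kg at 24 h postinfection, in Tween 80/ethanol 70/30 diluted 10× with water. Blood parasitemia on day 3 postinfection by flow cytometry, given as % suppression against untreated infected mice.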

SMILES	Survival [1]	Survival [2] [days]	Survival [3] [days]	Activity [4] [%]
CNC(=O)N1CCC2(CC1)OCC(C[C@H]1O[C@@H]3O[C@]4(C)CC[C@H]5[C@H](C)CC[C@@H]([C@H]1C)[C@@]35OO4)(C[C@H]1O[C@@H]3O[C@]4(C)CC[C@H]5[C@H](C)CC[C@@H]([C@H]1C)[C@@]35OO4)O2 (stereo partly specified)	>=30 day	13.3		
C[C@H]1[C@@H](CC2(C[C@H]3O[C@@H]4O[C@]5(C)CC[C@H]6[C@H](C)CC[C@@H]([C@H]3C)[C@@]46OO5)COCO2)O[C@@H]2O[C@]3(C)CC[C@H]4[C@H](C)CC[C@@H]1[C@@]24OO3 (stereo partly specified)	>=30 day	11		
Cc1ccc(COCC(C[C@H]2O[C@@H]3O[C@]4(C)CC[C@H]5[C@H](C)CC[C@@H]([C@H]2C)[C@@]35OO4)C[C@H]2O[C@@H]3O[C@]4(C)CC[C@H]5[C@H](C)CC[C@@H]([C@H]2C)[C@@]35OO4)cc1 (stereo partly specified)	>=30 day	8		
C[C@H]1[C@@H](CC2(C[C@H]3O[C@@H]4O[C@]5(C)CC[C@H]6[C@H](C)CC[C@@H]([C@H]3C)[C@@]46OO5)COC3(CCC(=O)CC3)O2)O[C@@H]2O[C@]3(C)CC[C@H]4[C@H](C)CC[C@@H]1[C@@]24OO3 (stereo partly specified)	>=30 day	16.3	8.3	99.6
C[C@H]1[C@@H](CC2(C[C@H]3O[C@@H]4O[C@]5(C)CC[C@H]6[C@H](C)CC[C@@H]([C@H]3C)[C@@]46OO5)COC3(CCC3)O2)O[C@@H]2O[C@]3(C)CC[C@H]4[C@H](C)CC[C@@H]1[C@@]24OO3 (stereo partly specified)	>=30 day	7		
CCOP(=S)(OCC)OCC(C[C@H]1O[C@@H]2O[C@]3(C)CC[C@H]4[C@H](C)CC[C@@H]([C@H]1C)[C@@]24OO3)C[C@H]1O[C@@H]2O[C@]3(C)CC[C@H]4[C@H](C)CC[C@@H]([C@H]1C)[C@@]24OO3 (stereo partly specified)	24.7 days	7.7		
CCN(CC)C(=O)OCC(C[C@H]1O[C@@H]2O[C@]3(C)CC[C@H]4[C@H](C)CC[C@@H]([C@H]1C)[C@@]24OO3)C[C@H]1O[C@@H]2O[C@]3(C)CC[C@H]4[C@H](C)CC[C@@H]([C@H]1C)[C@@]24OO3 (stereo partly specified)	>=30 day	14	11.7	99.3
C[C@H]1[C@@H](CC2(C[C@H]3O[C@@H]4O[C@]5(C)CC[C@H]6[C@H](C)CC[C@@H]([C@H]3C)[C@@]46OO5)COC3(CCOCC3)O2)O[C@@H]2O[C@]3(C)CC[C@H]4[C@H](C)CC[C@@H]1[C@@]24OO3 (stereo partly specified)	>=30 day	15.7	9	99.5
C[C@H]1[C@@H](CC(C[C@H]2O[C@@H]3O[C@]4(C)CC[C@H]5[C@H](C)CC[C@@H]([C@H]2C)[C@@]35OO4)=NNC(=O)c2ccncc2)O[C@@H]2O[C@]3(C)CC[C@H]4[C@H](C)CC[C@@H]1[C@@]24OO3	>=30 day	17.7	10	99.4
C[C@H]1[C@@H](CC2(C[C@H]3O[C@@H]4O[C@]5(C)CC[C@H]6[C@H](C)CC[C@@H]([C@H]3C)[C@@]46OO5)COC3(CCN(C(=O)c4ccccc4)CC3)O2)O[C@@H]2O[C@]3(C)CC[C@H]4[C@H](C)CC[C@@H]1[C@@]24OO3 (stereo partly specified)		15.7	10	99
C[C@H]1[C@@H](CC(C[C@H]2O[C@@H]3O[C@]4(C)CC[C@H]5[C@H](C)CC[C@@H]([C@H]2C)[C@@]35OO4)C(=O)NCC2CCCCC2)O[C@@H]2O[C@]3(C)CC[C@H]4[C@H](C)CC[C@@H]1[C@@]24OO3 (stereo partly specified)	>=30 day	7		
C[C@H]1[C@@H](CC(C[C@H]2O[C@@H]3O[C@]4(C)CC[C@H]5[C@H](C)CC[C@@H]([C@H]2C)[C@@]35OO4)c2nnc(-c3ccc(F)cc3)o2)O[C@@H]2O[C@]3(C)CC[C@H]4[C@H](C)CC[C@@H]1[C@@]24OO3 (stereo partly specified)			10	98.8
Cc1noc(C(C[C@H]2O[C@@H]3O[C@]4(C)CC[C@H]5[C@H](C)CC[C@@H]([C@H]2C)[C@@]35OO4)C[C@H]2O[C@@H]3O[C@]4(C)CC[C@H]5[C@H](C)CC[C@@H]([C@H]2C)[C@@]35OO4)n1 (stereo partly specified)			13.7	98.9
C[C@H]1[C@@H](CC(C[C@H]2O[C@@H]3O[C@]4(C)CC[C@H]5[C@H](C)CC[C@@H]([C@H]2C)[C@@]35OO4)C(=O)NCC(C)(C)C)O[C@@H]2O[C@]3(C)CC[C@H]4[C@H](C)CC[C@@H]1[C@@]24OO3 (stereo partly specified)	27.7 days	6		
C[C@H]1[C@@H](CC(C[C@H]2O[C@@H]3O[C@]4(C)CC[C@H]5[C@H](C)CC[C@@H]([C@H]2C)[C@@]35OO4)C(=O)NCc2ccncc2)O[C@@H]2O[C@]3(C)CC[C@H]4[C@H](C)CC[C@@H]1[C@@]24OO3 (stereo partly specified)	11.3 days	7		
C[C@H]1[C@@H](CC(O)(COC(=O)c2ccccc2)C[C@H]2O[C@@H]3O[C@]4(C)CC[C@H]5[C@H](C)CC[C@@H]([C@H]2C)[C@@]35OO4)O[C@@H]2O[C@]3(C)CC[C@H]4[C@H](C)CC[C@@H]1[C@@]24OO3 (stereo partly specified)	20.7 days	6		
C[C@H]1[C@@H](CC(C[C@H]2O[C@@H]3O[C@]4(C)CC[C@H]5[C@H](C)CC[C@@H]([C@H]2C)[C@@]35OO4)C(=O)N[C@@H](C)c2ccc(F)cc2)O[C@@H]2O[C@]3(C)CC[C@H]4[C@H](C)CC[C@@H]1[C@@]24OO3 (stereo partly specified)			12.7	98.9
C[C@@H]1CC[C@H]2[C@@H](C)C(OC(=O)CCC(=O)[O-])O[C@@H]3O[C@]4(C)CC[C@@H]1[C@]32OO4.[Na+] (stereo partly specified)	7.2 days		7.6	92
COC(=O)c1ccc(CNC(=O)C(C[C@H]2O[C@@H]3O[C@]4(C)CC[C@H]5[C@H](C)CC[C@@H]([C@H]2C)[C@@]35OO4)C[C@H]2O[C@@H]3O[C@]4(C)CC[C@H]5[C@H](C)CC[C@@H]([C@H]2C)[C@@]35OO4)cc1 (stereo partly specified)		10		
Cc1ccc(CNC(=O)C(C[C@H]2O[C@@H]3O[C@]4(C)CC[C@H]5[C@H](C)CC[C@@H]([C@H]2C)[C@@]35OO4)C[C@H]2O[C@@H]3O[C@]4(C)CC[C@H]5[C@H](C)CC[C@@H]([C@H]2C)[C@@]35OO4)cc1 (stereo partly specified)			10.3	99
CCOC(=O)N1CCC2(CC1)OCC(C[C@H]1O[C@@H]3O[C@]4(C)CC[C@H]5[C@H](C)CC[C@@H]([C@H]1C)[C@@]35OO4)(C[C@H]1O[C@@H]3O[C@]4(C)CC[C@H]5[C@H](C)CC[C@@H]([C@H]1C)[C@@]35OO4)O2 (stereo partly specified)	>=30 day	14	8.7	99.6
C[C@H]1[C@@H](CC2(C[C@H]3O[C@@H]4O[C@]5(C)CC[C@H]6[C@H](C)CC[C@@H]([C@H]3C)[C@@]46OO5)COC3(CCS(=O)(=O)CC3)O2)O[C@@H]2O[C@]3(C)CC[C@H]4[C@H](C)CC[C@@H]1[C@@]24OO3	>=30 day	8.3		
C[C@H]1[C@@H](CC(O)(COCC#CCOCc2ccc(F)cc2)C[C@H]2O[C@@H]3O[C@]4(C)CC[C@H]5[C@H](C)CC[C@@H]([C@H]2C)[C@@]35OO4)O[C@@H]2O[C@]3(C)CC[C@H]4[C@H](C)CC[C@@H]1[C@@]24OO3 (stereo partly specified)			6.3	88
C[C@H]1[C@@H](CC(O)(COCc2ccncc2)C[C@H]2O[C@@H]3O[C@]4(C)CC[C@H]5[C@H](C)CC[C@@H]([C@H]2C)[C@@]35OO4)O[C@@H]2O[C@]3(C)CC[C@H]4[C@H](C)CC[C@@H]1[C@@]24OO3 (stereo partly specified)	>=30 day	14.7	10	99.2
